# Test results published in ChEMBL document CHEMBL1125427, “Synthesis of 3-(2-pyridylethyl)benzoxazolinone derivatives: potent analgesic and antiinflammatory compounds inhibiting prostaglandin E2” (1992).
# Experiments:
# Assay type in all cases: functional
# Mus musculus [1] = assay: Inhibitory activity against carrageenan induced paw edema in mice; set-up: concentration or dose not given beside the values
# Mus musculus [2] = assay: Intestinal ulcerogenic activity at a dose of 100 mg/kg
# Summary of the method: (§1)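 Fed animals were gavaged with compound on 3 consecutive days and killed 24 h after the last dose. Intestines were examined for ulcers. Read-out: ulcer incidence per group of 8 and lesion length (mm/mouse ± SE).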
# Mus musculus [3] = assay: Gastric ulcerogenic activity at a dose of 300 mg/kg: group of 8 mice were considered for the test
# Summary of the method: (§2)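 Mice fasted 24 h with water available. Compound in methyl cellulose vehicle given by oral gavage at 0.5 mL/100 g body weight. Animals were killed after 4 h and stomachs examined for lesions under a dissecting microscope. Read-out: ulcer incidence per group of 8 and lesion length (mm/mouse ± SE).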
# Mus musculus [4] = assay: Gastric ulcerogenic activity at a dose of 300 mg/kg; summary of the method: as §2
# Mus musculus [5] = assay: The compound was evaluated for inhibition of edema induced by bradykinin at 100 ug/mL
# Summary of the method: (§3)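 Mice, six per group, dosed orally at 100 mg/kg. After 60 min, 0.01 mL of phlogistic agent (arachidonic acid or bradykinin) was injected subcutaneously into the right hind paw plantar surface. Edema was measured by dial thickness gauge and the effect expressed as percent inhibition.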
# Mus musculus [6] = species: Mus musculus; assay: Analgesic activity in mice; set-up: concentration or dose not given beside the values
# Summary of the method: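 Female albino mice (22 ± 2 g, local breed), groups of eight, dosed orally at 100 mg/kg as a suspension in 5% gum arabic syrup. After 1 h, 3% acetic acid was given ip at 300 mg/kg. Stretches were counted over 10 min, starting 5 min after injection. Percent activity = |n − n'|/n × 100 against syrup-only controls (n = 6).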
# Mus musculus [7] = assay: Gastric ulcerogenic activity at a dose of 100 mg/kg; summary of the method: as §2
# Mus musculus [8] = assay: Antiinflammatory activity against CPE in mice following peroral administration of 30 mg/kg; settings: route oral
# Summary of the method: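 Female albino mice (22 ± 2 g), six per group, dosed orally. After 60 min, 0.01 mL of 2% carrageenan was injected subcutaneously into the right hind paw plantar surface. Edema was read with a dial thickness gauge 3 h later. ED50 was given in mg/kg po with 95% confidence limits.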
# Mus musculus [9] = assay: The compound was evaluated for inhibition of edema induced by serotonin at 250 ug/mL
# Summary of the method: (§4)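 Female albino mice (22 ± 2 g, local breed), six per group, housed in eights with free food and water, acclimatised at least 2 days. Compound given orally at 100 mg/kg; 60 min later 0.01 mL of the phlogistic agent (histamine or serotonin) injected subcutaneously into the right hind paw plantar surface. Paw edema measured with a dial thickness gauge; effect expressed as percent inhibition.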
# Mus musculus [10] = assay: Gastric ulcerogenic activity at a dose of 30 mg/kg: group of 8 mice were considered for the test; summary of the method: as §2
# Mus musculus [11] = assay: Gastric ulcerogenic activity at a dose of 100 mg/kg: group of 8 mice were considered for the test; summary of the method: as §2
# Mus musculus [12] = assay: Intestinal ulcerogenic activity at a dose of 30 mg/kg; summary of the method: as §1
# Mus musculus [13] = assay: The compound was evaluated for inhibition of edema induced by arachidonic acid at 1 mg/mL; summary of the method: as §3
# Mus musculus [14] = assay: The compound was evaluated for inhibition of edema induced by PGE at […]
# Summary of the method: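 Mice, six per group, dosed orally at 100 mg/kg. After 60 min, PGE2 (20 μg/0.01 mL) was injected subcutaneously into the right hind paw plantar surface. Edema was measured with a dial thickness gauge and the effect expressed as percent inhibition.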
# Mus musculus [15] = assay: Intestinal ulcerogenic activity at a dose of 100 mg/kg: group of 8 mice were considered for the test; summary of the method: as §1
# Mus musculus [16] = assay: Intestinal ulcerogenic activity at a dose of 30 mg/kg: group of 8 mice were considered for the test; summary of the method: as §1
# Mus musculus [17] = assay: Intestinal ulcerogenic activity at a dose of 300 mg/kg: group of 8 mice were considered for the test; summary of the method: as §1
# Mus musculus [18] = assay: Gastric ulcerogenic activity at a dose of 30 mg/kg; summary of the method: as §2
# Mus musculus [19] = assay: The compound was evaluated for inhibition of edema induced by histamine at 10 mg/mL; summary of the method: as §4
# Mus musculus [20] = assay: Intestinal ulcerogenic activity at a dose of 300 mg/kg; summary of the method: as §1
smiles,measurement,setting,value
O=C(c1ccccc1Cl)c1cc2oc(=O)n(CCc3ccncc3)c2cc1Cl,Inhibition,Mus musculus [1],49.6%
same,Lesion length,Mus musculus [2],0 mm mice-1
same,Ulcer incidence,Mus musculus [3],1 number/group
same,Lesion length,Mus musculus [4],0.4 mm mice-1
same,Inhibition,Mus musculus [5],12%
same,Analgesic activity,Mus musculus [6],92.61%
same,Lesion length,Mus musculus [7],0 mm mice-1
same,ED50,Mus musculus [8],30 mg/kg
same,Inhibition,Mus musculus [9],8.4%
same,Ulcer incidence,Mus musculus [10],0 number/group
same,Ulcer incidence,Mus musculus [11],0 number/group
same,Lesion length,Mus musculus [12],0 mm mice-1
same,Inhibition,Mus musculus [13],43%
same,Inhibition,Mus musculus [14],55%
same,Ulcer incidence,Mus musculus [15],0 number/group
same,Ulcer incidence,Mus musculus [16],0 number/group
same,Ulcer incidence,Mus musculus [17],0 number/group
same,Lesion length,Mus musculus [18],0 mm mice-1
same,Inhibition,Mus musculus [19],9.3%
same,Lesion length,Mus musculus [20],0.4 mm mice-1
